From ChEMBL document CHEMBL1143126, “Synthesis, cytotoxic evaluation, and DNA binding of novel thiazolo[5,4-b]quinoline derivatives” (Bioorg Med Chem, 2008)

test system: K562; assay: Antiproliferative activity against human K562 cells after 72 hrs by MTT assay; format: functional, cell-based; conditions: K562, 72 h
Outline: (§1)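 Cells seeded at 4.5–5.0 · 10⁴ cells/ml/well in 24-well plates, then incubated with or without compounds added in DMSO. After 72 h, MTT in PBS pH 7.2 was added. Formazan was dissolved in DMSO and the plates centrifuged, then absorbance was read at 540 nm. % growth inhibition = (1 − treated/untreated absorbance) × 100.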

Row | Structure (SMILES) | IC50
1 | COc1cccc(Nc2c3ccccc3nc3sc(SC)nc23)c1 | 22.2 µM
2 | CSc1nc2c(Nc3cccc([N+](=O)[O-])c3)c3ccccc3nc2s1 | > 200 µM
3 | CSc1nc2c(Nc3ccccc3)c3ccccc3nc2s1 | > 200 µM
4 | CCN(CC)CCNc1c2ccccc2nc2sc(SC)nc12 | 7.85 µM
5 | CSc1nc2c(Nc3cccc(N)c3)c3ccccc3nc2s1 | 143 µM
6 | CSc1nc2c(Nc3cc(N)cc(CO)c3)c3ccccc3nc2s1 | 143 µM
7 | CCN(CC)CCNc1nc2c(Cl)c3ccccc3nc2s1 | 9.28 µM
8 | CSc1nc2c(Nc3cccc(O)c3)c3ccccc3nc2s1 | 173 µM
9 | CSc1nc2c(Nc3cccc(C#N)c3)c3ccccc3nc2s1 | 8.01 µM
10 | CSc1nc2c(Nc3ccc(C#N)cc3)c3ccccc3nc2s1 | 120 µM
11 | CCN(CC)CCNC(=O)c1cccc(Nc2c3ccccc3nc3sc(SC)nc23)c1 | 12.5 µM
12 | CSc1nc2c(Nc3cccc(NC(C)=O)c3)c3ccccc3nc2s1 | 85.3 µM
13 | COc1ccc(Nc2c3ccccc3nc3sc(SC)nc23)cc1 | 77.2 µM

test system: SW480; assay: Antiproliferative activity against human SW480 cells after 72 hrs by MTT assay; format: functional, cell-based; conditions: SW480, 72 h; outline: as §1

Row | Structure (SMILES) | IC50
14 | COc1cccc(Nc2c3ccccc3nc3sc(SC)nc23)c1 | 66.7 µM
15 | CSc1nc2c(Nc3cccc([N+](=O)[O-])c3)c3ccccc3nc2s1 | > 200 µM
16 | CSc1nc2c(Nc3ccccc3)c3ccccc3nc2s1 | > 200 µM
17 | CCN(CC)CCNc1c2ccccc2nc2sc(SC)nc12 | 28 µM
18 | CSc1nc2c(Nc3cccc(N)c3)c3ccccc3nc2s1 | > 200 µM
19 | CSc1nc2c(Nc3cc(N)cc(CO)c3)c3ccccc3nc2s1 | > 200 µM
20 | CCN(CC)CCNc1nc2c(Cl)c3ccccc3nc2s1 | 19.5 µM
21 | CNc1cccc(Nc2c3ccccc3nc3sc(SC)nc23)c1 | 101 µM
22 | CSc1nc2c(Nc3cccc(O)c3)c3ccccc3nc2s1 | 147 µM
23 | CSc1nc2c(Nc3ccc(Cl)cc3)c3ccccc3nc2s1 | > 200 µM
24 | CSc1nc2c(Nc3cccc(C#N)c3)c3ccccc3nc2s1 | 28.7 µM
25 | CSc1nc2c(Nc3ccc(C#N)cc3)c3ccccc3nc2s1 | > 200 µM
26 | CCN(CC)CCNC(=O)c1cccc(Nc2c3ccccc3nc3sc(SC)nc23)c1 | 13.6 µM
27 | CSc1nc2c(Nc3cccc(Cl)c3)c3ccccc3nc2s1 | 111 µM
28 | CSc1nc2c(Nc3cccc(NC(C)=O)c3)c3ccccc3nc2s1 | > 200 µM
29 | COc1ccc(Nc2c3ccccc3nc3sc(SC)nc23)cc1 | > 200 µM

test system: SW-620; assay: Antiproliferative activity against human SW620 cells after 72 hrs by MTT assay; format: functional, cell-based; conditions: SW-620, 72 h; outline: as §1

Row | Structure (SMILES) | IC50
30 | COc1cccc(Nc2c3ccccc3nc3sc(SC)nc23)c1 | 26.6 µM
31 | CSc1nc2c(Nc3cccc([N+](=O)[O-])c3)c3ccccc3nc2s1 | 161 µM
32 | CSc1nc2c(Nc3ccccc3)c3ccccc3nc2s1 | > 200 µM
33 | CCN(CC)CCNc1c2ccccc2nc2sc(SC)nc12 | 16.9 µM
34 | CSc1nc2c(Nc3cccc(N)c3)c3ccccc3nc2s1 | > 200 µM
35 | CSc1nc2c(Nc3cc(N)cc(CO)c3)c3ccccc3nc2s1 | 184 µM
36 | CCN(CC)CCNc1nc2c(Cl)c3ccccc3nc2s1 | 15.2 µM
37 | CNc1cccc(Nc2c3ccccc3nc3sc(SC)nc23)c1 | 119 µM
38 | CSc1nc2c(Nc3cccc(O)c3)c3ccccc3nc2s1 | 146 µM
39 | CSc1nc2c(Nc3ccc(Cl)cc3)c3ccccc3nc2s1 | 146 µM
40 | CSc1nc2c(Nc3cccc(C#N)c3)c3ccccc3nc2s1 | 43.8 µM
41 | CSc1nc2c(Nc3ccc(C#N)cc3)c3ccccc3nc2s1 | > 200 µM
42 | CCN(CC)CCNC(=O)c1cccc(Nc2c3ccccc3nc3sc(SC)nc23)c1 | 19.7 µM
43 | CSc1nc2c(Nc3cccc(Cl)c3)c3ccccc3nc2s1 | 130 µM
44 | CSc1nc2c(Nc3cccc(NC(C)=O)c3)c3ccccc3nc2s1 | 154 µM
45 | COc1ccc(Nc2c3ccccc3nc3sc(SC)nc23)cc1 | 111 µM

test system: DNA; assay: Ratio of Qmax for calf thymus DNA to Q50 for calf thymus DNA; format: nucleic-acid assay; conditions: Bos taurus
Outline: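 Efficiency index calculated as Qmax/Q50 from ethidium displacement titrations (Tris–HCl pH 7.4, 0.15 M NaCl). Compounds were added serially from DMSO stocks (DMSO ≤8%), and quenching was read at 584 nm with 546 nm excitation. Qmax is the maximum quenching; Q50 is the concentration for 50% quenching of bound ethidium.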

Row | Structure (SMILES) | Ratio
46 | COc1cccc(Nc2c3ccccc3nc3sc(SC)nc23)c1 | 1.79
47 | CSc1nc2c(Nc3ccccc3)c3ccccc3nc2s1 | 0.31
48 | CCN(CC)CCNc1c2ccccc2nc2sc(SC)nc12 | 4.87
49 | CSc1nc2c(Nc3cccc(N)c3)c3ccccc3nc2s1 | 1.17
50 | CSc1nc2c(Nc3cc(N)cc(CO)c3)c3ccccc3nc2s1 | 0.79
51 | CCN(CC)CCNc1nc2c(Cl)c3ccccc3nc2s1 | 2.36
52 | CNc1cccc(Nc2c3ccccc3nc3sc(SC)nc23)c1 | 2.37
53 | CSc1nc2c(Nc3cccc(O)c3)c3ccccc3nc2s1 | 2.15
54 | CSc1nc2c(Nc3ccc(Cl)cc3)c3ccccc3nc2s1 | 0.84
55 | CSc1nc2c(Nc3cccc(C#N)c3)c3ccccc3nc2s1 | 0.68
56 | CSc1nc2c(Nc3ccc(C#N)cc3)c3ccccc3nc2s1 | 0.9
57 | CCN(CC)CCNC(=O)c1cccc(Nc2c3ccccc3nc3sc(SC)nc23)c1 | 1.39
58 | CSc1nc2c(Nc3cccc(Cl)c3)c3ccccc3nc2s1 | 2
59 | CCN(CC)CCNc1nc2c(Nc3ccccc3)c3ccccc3nc2s1 | 0.46
60 | CSc1nc2c(Nc3cccc(NC(C)=O)c3)c3ccccc3nc2s1 | 0.82
61 | COc1ccc(Nc2c3ccccc3nc3sc(SC)nc23)cc1 | 0.39
62 | Nc1cc(CO)cc(Nc2c3ccccc3nc3ccccc23)c1 | 6.49
63 | CSc1nc2c(Nc3cccc(C(F)(F)F)c3)c3ccccc3nc2s1 | 3.08

test system: not listed separately; assay: Antiproliferative activity against human C33 cells after 72 hrs by MTT assay; format: functional, cell-based; conditions: C33, 72 h; outline: as §1

Row | Structure (SMILES) | IC50
64 | COc1cccc(Nc2c3ccccc3nc3sc(SC)nc23)c1 | 75.4 µM
65 | CSc1nc2c(Nc3cccc([N+](=O)[O-])c3)c3ccccc3nc2s1 | > 200 µM
66 | CSc1nc2c(Nc3ccccc3)c3ccccc3nc2s1 | 154 µM
67 | CCN(CC)CCNc1c2ccccc2nc2sc(SC)nc12 | 9.06 µM
68 | CSc1nc2c(Nc3cccc(N)c3)c3ccccc3nc2s1 | 139 µM
69 | CSc1nc2c(Nc3cc(N)cc(CO)c3)c3ccccc3nc2s1 | > 200 µM
70 | CCN(CC)CCNc1nc2c(Cl)c3ccccc3nc2s1 | 9.35 µM
71 | COc1cc(NS(C)(=O)=O)ccc1Nc1c2ccccc2nc2ccccc12 [AMSACRINE] | 8.8 µM
72 | CNc1cccc(Nc2c3ccccc3nc3sc(SC)nc23)c1 | 134 µM
73 | CSc1nc2c(Nc3cccc(O)c3)c3ccccc3nc2s1 | 146 µM
74 | CSc1nc2c(Nc3ccc(Cl)cc3)c3ccccc3nc2s1 | > 200 µM
75 | CSc1nc2c(Nc3cccc(C#N)c3)c3ccccc3nc2s1 | 15.1 µM
76 | CSc1nc2c(Nc3ccc(C#N)cc3)c3ccccc3nc2s1 | > 200 µM
77 | CCN(CC)CCNC(=O)c1cccc(Nc2c3ccccc3nc3sc(SC)nc23)c1 | 19.9 µM
78 | CSc1nc2c(Nc3cccc(Cl)c3)c3ccccc3nc2s1 | 129 µM
79 | CCN(CC)CCNc1nc2c(Nc3ccccc3)c3ccccc3nc2s1 | 22.4 µM
80 | CSc1nc2c(Nc3cccc(NC(C)=O)c3)c3ccccc3nc2s1 | > 200 µM
81 | COc1ccc(Nc2c3ccccc3nc3sc(SC)nc23)cc1 | > 200 µM
82 | CSc1nc2c(Nc3cccc(C(F)(F)F)c3)c3ccccc3nc2s1 | 59.7 µM

test system: HeLa; assay: Antiproliferative activity against human HeLa cells after 72 hrs by MTT assay; format: functional, cell-based; conditions: not given; outline: as §1

Row | Structure (SMILES) | IC50
83 | COc1cccc(Nc2c3ccccc3nc3sc(SC)nc23)c1 | 25.3 µM
84 | CSc1nc2c(Nc3cccc([N+](=O)[O-])c3)c3ccccc3nc2s1 | 152 µM
85 | CSc1nc2c(Nc3ccccc3)c3ccccc3nc2s1 | > 200 µM
86 | CCN(CC)CCNc1c2ccccc2nc2sc(SC)nc12 | 13 µM
87 | CSc1nc2c(Nc3cccc(N)c3)c3ccccc3nc2s1 | 176 µM
88 | CSc1nc2c(Nc3cc(N)cc(CO)c3)c3ccccc3nc2s1 | > 200 µM
89 | CCN(CC)CCNc1nc2c(Cl)c3ccccc3nc2s1 | 12.9 µM
90 | CSc1nc2c(Nc3cccc(O)c3)c3ccccc3nc2s1 | > 200 µM
91 | CSc1nc2c(Nc3ccc(Cl)cc3)c3ccccc3nc2s1 | 124 µM
92 | CSc1nc2c(Nc3cccc(C#N)c3)c3ccccc3nc2s1 | 7.75 µM
93 | CSc1nc2c(Nc3ccc(C#N)cc3)c3ccccc3nc2s1 | 140 µM
94 | CCN(CC)CCNC(=O)c1cccc(Nc2c3ccccc3nc3sc(SC)nc23)c1 | 21.7 µM
95 | CSc1nc2c(Nc3cccc(NC(C)=O)c3)c3ccccc3nc2s1 | > 200 µM
96 | COc1ccc(Nc2c3ccccc3nc3sc(SC)nc23)cc1 | > 200 µM

test system: DNA; assay: Displacement of ethidium bromide from calf thymus DNA; format: nucleic-acid assay; conditions: Bos taurus
Outline: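 Fluorescence quenching of the DNA–ethidium bromide complex in Tris–HCl pH 7.4 with 0.15 M NaCl and ethidium bromide. Emission read at 584 nm with excitation at 546 nm, corrected for dilution. Precipitation was monitored by 600 nm light scatter at 90°. Qmax is the maximum quenching; Q50 is the concentration giving 50% quenching. Means of three experiments, SD.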

Row | Structure (SMILES) | Q50
97 | COc1cccc(Nc2c3ccccc3nc3sc(SC)nc23)c1 | 3.71 µM
98 | CSc1nc2c(Nc3ccccc3)c3ccccc3nc2s1 | 13.6 µM
99 | CCN(CC)CCNc1c2ccccc2nc2sc(SC)nc12 | 9.44 µM
100 | CSc1nc2c(Nc3cccc(N)c3)c3ccccc3nc2s1 | 6.96 µM
101 | CSc1nc2c(Nc3cc(N)cc(CO)c3)c3ccccc3nc2s1 | 22.6 µM
102 | CCN(CC)CCNc1nc2c(Cl)c3ccccc3nc2s1 | 11.1 µM
103 | CNc1cccc(Nc2c3ccccc3nc3sc(SC)nc23)c1 | 4.18 µM
104 | CSc1nc2c(Nc3cccc(O)c3)c3ccccc3nc2s1 | 7.64 µM
105 | CSc1nc2c(Nc3ccc(Cl)cc3)c3ccccc3nc2s1 | 2.19 µM
106 | CSc1nc2c(Nc3cccc(C#N)c3)c3ccccc3nc2s1 | 11.5 µM
107 | CSc1nc2c(Nc3ccc(C#N)cc3)c3ccccc3nc2s1 | 14.3 µM
108 | CCN(CC)CCNC(=O)c1cccc(Nc2c3ccccc3nc3sc(SC)nc23)c1 | 16.6 µM
109 | CSc1nc2c(Nc3cccc(Cl)c3)c3ccccc3nc2s1 | 1.29 µM
110 | CCN(CC)CCNc1nc2c(Nc3ccccc3)c3ccccc3nc2s1 | 52.5 µM
111 | CSc1nc2c(Nc3cccc(NC(C)=O)c3)c3ccccc3nc2s1 | 18.4 µM
112 | COc1ccc(Nc2c3ccccc3nc3sc(SC)nc23)cc1 | 9.48 µM
113 | Nc1cc(CO)cc(Nc2c3ccccc3nc3ccccc23)c1 | 7.36 µM
114 | CSc1nc2c(Nc3cccc(C(F)(F)F)c3)c3ccccc3nc2s1 | 0.53 µM
